Measurements published in ChEMBL document CHEMBL3822384, “2-(3-Methoxyphenyl)quinazoline Derivatives: A New Class of Direct Constitutive Androstane Receptor (CAR) Agonists” (J Med Chem, 2016).
pEC50: −log10 of the molar value.

What was measured:
Assay type in all cases: cell-based; call rule not given here
AHR = biological target: T1, AHR (Homo sapiens, UniProt P35869); experiment: (§1) Agonist activity at AHR expressed in human HepG2 cells after 24 hrs by pXRE-luciferase reporter gene assay; settings: human, HepG2 cells expressing AHR; read-out: Imax
T1 sequence (P35869 whole entry): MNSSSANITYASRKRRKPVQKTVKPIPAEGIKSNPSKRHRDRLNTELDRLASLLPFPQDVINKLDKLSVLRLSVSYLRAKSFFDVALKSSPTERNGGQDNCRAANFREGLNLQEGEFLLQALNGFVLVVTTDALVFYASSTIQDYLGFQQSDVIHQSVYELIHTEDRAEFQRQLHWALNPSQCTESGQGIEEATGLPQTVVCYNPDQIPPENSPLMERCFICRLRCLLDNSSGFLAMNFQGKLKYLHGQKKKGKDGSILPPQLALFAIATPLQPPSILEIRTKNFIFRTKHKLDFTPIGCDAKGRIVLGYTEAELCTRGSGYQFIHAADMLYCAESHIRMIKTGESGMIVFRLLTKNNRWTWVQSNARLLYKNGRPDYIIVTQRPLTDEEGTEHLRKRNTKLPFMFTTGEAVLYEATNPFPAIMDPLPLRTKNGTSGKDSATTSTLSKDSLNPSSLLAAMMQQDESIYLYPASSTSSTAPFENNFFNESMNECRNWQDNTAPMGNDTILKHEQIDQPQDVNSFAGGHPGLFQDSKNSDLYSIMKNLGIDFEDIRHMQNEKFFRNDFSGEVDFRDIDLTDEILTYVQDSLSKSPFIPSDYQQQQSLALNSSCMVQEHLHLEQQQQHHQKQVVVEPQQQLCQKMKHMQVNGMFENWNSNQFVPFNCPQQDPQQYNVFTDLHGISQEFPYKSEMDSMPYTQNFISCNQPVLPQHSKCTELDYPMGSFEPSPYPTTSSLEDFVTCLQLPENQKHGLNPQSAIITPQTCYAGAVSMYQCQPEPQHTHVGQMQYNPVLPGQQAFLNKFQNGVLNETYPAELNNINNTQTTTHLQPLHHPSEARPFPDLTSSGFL

HepG2 = experiment: Cytotoxicity against human HepG2 cells assessed as cell viability after 24 hrs by MTS assay; settings: hepg2, 24 h
[1] = biological target: T2, Nuclear receptor subfamily 1 group I member 3 (Homo sapiens, UniProt Q14994); experiment: Agonist activity at human CAR expressed in human HepG2 cells assessed as upregulation of CYP2B6 mRNA expression at 1 uM after 24 hrs by qRT-PCR method; settings: hepg2, 24 h
T2 sequence (Q14994 whole entry): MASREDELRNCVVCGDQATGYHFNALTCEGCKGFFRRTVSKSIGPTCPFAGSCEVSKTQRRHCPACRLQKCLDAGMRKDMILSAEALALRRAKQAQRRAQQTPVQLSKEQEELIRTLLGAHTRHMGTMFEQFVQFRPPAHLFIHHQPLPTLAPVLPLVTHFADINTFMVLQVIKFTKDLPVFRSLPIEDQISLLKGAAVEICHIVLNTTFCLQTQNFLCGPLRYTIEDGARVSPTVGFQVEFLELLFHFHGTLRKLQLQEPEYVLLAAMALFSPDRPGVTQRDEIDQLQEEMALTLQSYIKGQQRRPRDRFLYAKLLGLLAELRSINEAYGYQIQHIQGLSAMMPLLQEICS

[2] = biological target: T2, Nuclear receptor subfamily 1 group I member 3; experiment: Agonist activity at CAR expressed in human HepG2 cells at 1 to 20 uM after 48 hrs by p(ER6)3-luciferase reporter gene assay; settings: hepg2, 48 h
How it was run: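 HepG2 cells transiently co-transfected with p(ER6)3-luc reporter, wild-type CAR expression vector and pRL-TK normalization plasmid; after 24 h stabilization, treated with compounds or vehicle (DMSO 0.1%, v/v) for 48 h. Firefly and Renilla luciferase read; fold change versus vehicle (set to 1), means ± SD of triplicates from a representative experiment.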

[3] = biological target: T3, Aryl hydrocarbon receptor (Homo sapiens, UniProt P35869); experiment: as §1
T3 sequence (P35869 whole entry): T1 sequence (P35869 whole entry)

Row | SMILES | Emax at 24 h (AHR) | Activity (HepG2) | Activity [1] | Activity [2] | pEC50 [3]
1 | Clc1cc2c(cc1Cl)Oc1cc(Cl)c(Cl)cc1O2 [2,3,7,8-TETRACHLORODIBENZO-P-DIOXIN] | 59% | – | – | – | –
2 | Clc1ccc(-c2nc3sccn3c2/C=N/OCc2ccc(Cl)c(Cl)c2)cc1 | – | Non-toxic | Active | Active | –
3 | Cc1ccc2cc3c(ccc4ccccc43)c3c2c1CC3 [3-METHYLCHOLANTHRENE] | 119% | – | – | – | 6.31
4 | COc1cccc(-c2nc(O)c3ccccc3n2)c1 | – | – | – | Active | –
